# High-throughput results (PubChem BioAssay)
# In the library only some 4.5% were active in any assay of this set; here they are far more common.
# Mdm2 ligase inh: Mdm2 E3 ligase (human) inhibition | Q00987 | cell-based MDM2 ubiquitination luciferase reporter, 2 h; 0 = plate control, 100 = twice control, blank-subtracted | signal enhancement, % at 5 µM | 210,000 compounds, 0.11% hits;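 active = signal enhancement of 30% or more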;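 also: luminescence tracks abundance of the self-degrading MDM2-luciferase fusion protein; higher signal means inhibition of MDM2 E3 ligase activity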
#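 Test system: mammalian cells stably expressing self-ubiquitinating, self-degrading MDM2 E3–luciferase fusion; Amount: 2000 cells in each well; Medium: DMEM; Schedule: 4 h settle plus 2 h compound, 37 °C; Technique: SteadyLite luciferase luminescence after 15 min room-temperature reagent incubation; Benchmarks: plate control and blank wells.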
# PERK inhibitor: blocks human PERK kinase; Q9NZJ5; CHO PERK-DD fusion, SEAP luminescence translation reporter; inhibition, % at 5.6 µM; 220,000 compounds, 0.17% hits;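 active = inhibition above the mean inhibition of all tested compounds plus 3 SD, set separately per screening campaign, cut at about 2.9% in these data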;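 also: PERK kinase domain activated by AP20187 dimerizer at 100 nM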
# Target sequence (Q9NZJ5 whole entry, looked up, the tested form may be a part): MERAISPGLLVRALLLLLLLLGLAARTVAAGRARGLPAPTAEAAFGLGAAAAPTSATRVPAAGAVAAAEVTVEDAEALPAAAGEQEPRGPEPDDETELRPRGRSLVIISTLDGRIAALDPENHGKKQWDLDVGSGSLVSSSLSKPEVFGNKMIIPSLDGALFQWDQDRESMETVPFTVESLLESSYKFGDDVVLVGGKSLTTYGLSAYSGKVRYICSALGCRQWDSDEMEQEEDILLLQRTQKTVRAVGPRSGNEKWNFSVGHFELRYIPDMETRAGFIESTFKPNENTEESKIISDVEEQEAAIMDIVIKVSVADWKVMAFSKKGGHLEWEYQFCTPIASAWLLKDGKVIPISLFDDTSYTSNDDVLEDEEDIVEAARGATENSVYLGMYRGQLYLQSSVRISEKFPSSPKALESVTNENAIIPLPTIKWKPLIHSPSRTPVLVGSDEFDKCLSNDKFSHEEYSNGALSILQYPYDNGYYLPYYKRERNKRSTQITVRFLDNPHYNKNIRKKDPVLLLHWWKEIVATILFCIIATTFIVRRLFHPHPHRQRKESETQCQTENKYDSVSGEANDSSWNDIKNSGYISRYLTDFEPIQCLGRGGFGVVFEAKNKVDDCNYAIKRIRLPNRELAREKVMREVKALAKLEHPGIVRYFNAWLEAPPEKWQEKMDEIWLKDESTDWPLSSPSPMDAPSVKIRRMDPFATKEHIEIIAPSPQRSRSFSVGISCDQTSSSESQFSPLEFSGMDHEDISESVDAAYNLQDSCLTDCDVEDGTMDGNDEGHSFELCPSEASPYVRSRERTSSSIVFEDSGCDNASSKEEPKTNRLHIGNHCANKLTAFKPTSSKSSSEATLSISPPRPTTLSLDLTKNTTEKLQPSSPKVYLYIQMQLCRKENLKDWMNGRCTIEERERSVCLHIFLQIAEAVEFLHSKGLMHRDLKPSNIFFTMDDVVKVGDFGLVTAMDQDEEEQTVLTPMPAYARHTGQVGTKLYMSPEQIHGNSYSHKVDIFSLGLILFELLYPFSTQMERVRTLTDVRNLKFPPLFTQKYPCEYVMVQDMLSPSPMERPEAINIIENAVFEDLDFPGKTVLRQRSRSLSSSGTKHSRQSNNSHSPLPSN
# STAT1 activator: activators of IFN-gamma induced STAT1 signaling | activation (% of control), % at 5.5 µM | NIH 3T3 STAT1-luciferase reporter, luminescence; 100% = IFN-gamma alone, no compound | 200,000 compounds, 2.6% hits | AID 932;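 active = activation above the screen-wide mean activation plus 3 SD, cut at about 130% in these data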
# AHR act: activates the human aryl hydrocarbon receptor | activation, % at 5 µM | AHR-responsive luciferase reporter cells, luminescence | 320,000 compounds, 2.5% hits; in the data active = activation above about 47%
# APP 5'UTR act: APP 5'UTR luciferase reporter activation | SH-SY5Y APP 5'UTR luciferase reporter, luminescence; zero percent = DMSO vehicle wells | activation, % at 2 µM | 190,000 compounds, 1% hits | AID 1276;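 active = activation above a set limit, based on mean plus 3 SD of controls, cut at about 140% in these data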
# NF-kB neuron act: raises NF-kB expression in human neuronal cells. 190,000 compounds, 1.6% hits. NF-kB reporter expression; active compounds read high. fold change at 12.5 µM; in the data active = fold change above about 3.3
# Hits are given with their value; n = inactive; x = no result shown.
SMILES,Mdm2 ligase inh,PERK inhibitor,STAT1 activator,AHR act,APP 5'UTR act,NF-kB neuron act
CCn1c2ccccc2c2cc(NC(=O)CSc3nnc(-c4ccccc4)o3)ccc21,n,n,n,n,n,n
COc1ccc(NC(=O)Nc2ncccc2C)cc1,n,n,139.2,n,n,n
COc1ccc(CCC(=O)N2CCc3ccccc32)cc1,n,n,132.7,n,n,n
CCCCCCSc1ccc(-c2nc3ccccn3c2NCCCC)cc1,x,x,x,n,x,x
O=CNc1ccccc1,x,x,x,n,x,x
Cc1ccnc(N2C(=O)c3ccccc3C2O)c1 (stereo not drawn),n,n,n,n,152.7,n
O=C(N/N=C/c1ccoc1)c1ccccc1F,x,x,x,n,x,x
O=C(NCCc1ccccc1)c1ccccc1C(=O)NCCc1ccccc1,x,x,x,70.1,x,x
CC(C)CCNC(=O)c1onc(CSc2ccccc2)c1C(=O)NCCC(C)C,x,x,x,n,x,x
O=C(Nc1cc2c(cc1Cl)OCCCO2)c1ccccc1,n,n,132.8,n,n,n
Cc1nc(-c2ccc(C(=O)NCCO)cc2)cs1,n,n,n,n,n,n
CN1CCN(CC(=O)N(C)c2nc(-c3ccccc3)cs2)CC1,n,n,133.8,n,n,n
COc1cc2c(cc1NC(=S)Nc1cccc3ccccc13)oc1ccccc12,n,n,n,71.6,n,n
Cc1nn2c(-c3ccccc3)ccnc2c1Br,x,x,x,73.7,x,x
O=c1cc(-c2ccco2)oc2ccc(Cl)cc12,n,n,n,x,n,n
O=C(N=C1SC2CS(=O)(=O)CC2N1c1cccc(Cl)c1Cl)C1CCCO1 (stereo not drawn),x,x,x,n,x,x
CCn1c(CNc2ccc(Cl)cc2)nnc1SCc1ccccc1,n,n,n,n,n,n
O=C(N/N=C/c1cc2c(cc1Cl)OCO2)c1cccc(Br)c1,x,x,x,n,x,x
O=Cc1ccc(-c2ccc(Cl)cc2Cl)[nH]1,n,4.2,n,n,n,n
COc1ccccc1N=Nc1ccc(N)c(C)c1,x,x,x,59.6,x,x
O=C(Nc1cccc(NC(=O)c2ccco2)c1)c1ccccc1,x,x,x,n,x,x
CC(=O)N1CCC(=NNc2nc3ccccc3[nH]2)CC1,n,n,n,63,n,n
CS(=O)(=O)Nc1nnc(SCC(=O)Nc2cccc([N+](=O)[O-])c2)s1,n,n,n,n,n,n
O=[N+]([O-])c1cccc(N/N=C/c2cccc3ccccc23)c1,n,n,n,61.4,n,n
Cc1ccc(/C=N/NC(=O)c2ccccn2)o1,n,n,130,n,n,n
SMILES,Mdm2 ligase inh,PERK inhibitor,STAT1 activator,AHR act,APP 5'UTR act,NF-kB neuron act
O=C(NCC1CCCN1S(=O)(=O)c1cccs1)c1cccc(Cl)c1 (stereo not drawn),x,x,x,n,x,x
CCOc1ccc(N(CC(=O)NCCc2ccccc2)C(=O)CCC(=O)Nc2nccs2)cc1,x,x,x,n,x,x
Nc1[nH]c(N=NC(=O)c2ccccc2)c2ccccc12,n,n,142.2,n,n,3.37
O=C(Nc1nc2ccccc2[nH]1)c1cc(F)cc(F)c1,x,x,x,n,x,x
CC(=O)NC(c1ccc(Cl)cc1)c1c(O)ccc2ccc(O)cc12 (stereo not drawn),n,n,130,n,n,n
CCOc1ncccc1C(=O)N1CCN(c2cccc(C)c2C)CC1,n,n,n,x,n,3.9
O=C(Nc1ccc(CN2CCOCC2)cc1)c1cccc(F)c1,n,n,133,n,n,n
O=C(/C=C/c1ccco1)Nc1nnc(-c2ccco2)s1,n,n,n,n,n,n
CCCc1c(C(=O)Nc2ccc(OC)cc2)cnn1-c1ccccc1,n,n,x,72.6,x,x
Cc1cccc(-n2nc(CC#N)c(C#N)c2N)c1,n,n,n,n,n,n
Cc1ccc(OCC(=O)Nc2cccc(-c3nnc(-c4ccccc4)o3)c2)c(C)c1,n,n,132.4,n,n,n
c1cn(CCCNc2ncnc3nc[nH]c23)cn1,n,n,n,n,n,n
COCCN=c1scc(-c2cc(OC)c(OC)c(OC)c2)n1/N=C/c1c(C)[nH]c2ccccc12,n,n,n,55.9,n,n
CCc1ccc(NC(=O)c2cnc3scc(C)n3c2=O)cc1,n,n,n,63,n,n
O=C(Nc1nc(-c2ccc3c(c2)OCCO3)cs1)c1ccco1,x,x,x,n,x,x
